The source of these data is ChEMBL document CHEMBL2169855, “Carbamoyl pyridone HIV-1 integrase inhibitors. 1. Molecular design and establishment of an advanced two-metal binding pharmacophore” (J Med Chem, 2012).

Some results are limits rather than exact numbers.

As a reminder, the IC50 is the concentration needed to halve the response being measured. What is called CC50 is the concentration that lowers cell viability or growth by half. The clearance is the volume of plasma or blood freed of the substance per unit of time. A word on the AUC(0-inf): it is the area under the concentration-time curve extrapolated to infinity. The term bioavailability denotes dose-corrected exposure relative to a reference, in per cent.

Series [1] concerns Human immunodeficiency virus 1. The experiment in a line: Inhibition of wild type HIV1 3B infected in human MT4 cells using cells pre-incubated with compound for 1 hr measured 4 days post viral infection by MTT assay. The format is functional, organism-based. The settings on record: Human immunodeficiency virus 1, 3B. Put shortly: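 MT-4 cells (2.5 × 10^4/well, RPMI 1640 + 10% FBS) exposed to compound dilutions 1 h, then infected with HIV-1 IIIB (MOI 0.001 or TCID50 4 to 10); after 4 days viability read by MTT absorbance at 560/690 nm; mean ± sd of three independent experiments.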
For orientation: Tetrazolium dyes change colour on reduction, which living cells bring about.

Series [2] can be described thus: Cytotoxicity against human MT4 cells incubated for 4 days by MTT assay. The format is cell-based. Put shortly: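 Uninfected MT-4 cells, 2.5 × 10^4/well, cultured with graded compound concentrations for 4 days; growth inhibition measured by MTT absorbance at 560 and 690 nm.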
Series [3] addresses Human immunodeficiency virus type 1 integrase (Human immunodeficiency virus 1, UniProt Q7ZJM1). Description: Inhibition of HIV1 integrase strand transfer activity using pre-incubation and wash with Mg2+ cofactor by ELISA based microtiter plate integration assay. Put shortly: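 Preformed IN–substrate DNA complex on microtiter plate, unbound IN washed out; compound preincubated with complex 30 min at 30 °C in 30 mM MOPS pH 7.2, 10 mM DTT, 5% glycerol, 100 μg/mL BSA; Mg2+ 15 mM throughout; strand transfer started with digoxigenin-labeled target DNA, products quantified by anti-Dig ELISA; mean ± sd of three independent experiments.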
(In an ELISA, binding on a coated surface is turned into a signal by an enzyme label.)

Series [4] is described as follows: Ratio of Plasma concentration in fed cynomolgus monkey at 5 mg/kg, po measured at 24 hrs to IC50 for wild type HIV1 3B infected in human MT4 cells in presence of 20 mg/ml HSA.
Series [5] can be described thus: Ratio of Plasma concentration in fed rat at 5 mg/kg, po measured at 24 hrs to IC50 for wild type HIV1 3B infected in human MT4 cells in presence of 20 mg/ml HSA.
The nature of series [6]: Inhibition of CYP450. It counts as ADME.
Series [7] in a line: Volume of distribution at steady state in fed beagle dog at 1 mg/kg, iv measured up to 24 hrs. It counts as ADME, organism-based, Canis lupus familiaris. Set-up: dose 1 mg/kg, route intravenous. Particulars: in vivo, read-out: Vdss; call rule not given here. Put shortly: (§1)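 Intravenous 1 mg/kg, fed conditions; vehicle DMA/PEG/saline (1:4:5) for rats, 50 mM N-methylglucamine in 3% mannitol for dogs and monkeys; rat blood via jugular cannula; plasma collected up to 24 h, centrifuged 16000g 3 min, held at −20 °C; noncompartmental analysis.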

A short description of series [8]: Terminal half life in fed rat at 1 mg/kg, iv measured up to 24 hrs. Particulars: in vivo, read-out: beta t1/2 (converted). Set-up: dose 1 mg/kg, route intravenous. It counts as ADME, organism-based. Put shortly: as §1
The nature of series [9]: Total clearance in fed beagle dog at 1 mg/kg, iv measured up to 24 hrs. Set-up: dose 1 mg/kg, route intravenous. The settings on record: in vivo. It counts as ADME, organism-based, Canis lupus familiaris. Put shortly: as §1
A short description of series [10]: Volume of distribution at steady state in fed cynomolgus monkey at 1 mg/kg, iv measured up to 24 hrs. The format is ADME, organism-based, Macaca fascicularis. Further details: dose 1 mg/kg, route intravenous. The settings on record: in vivo, read-out: Vdss. Put shortly: as §1
Series [11] concerns Human immunodeficiency virus 1. The experiment in a line: Inhibition of wild type HIV1 3B infected in human MT4 cells using cells pre-incubated with compound for 1 hr measured 4 days post viral infection in presence of 20 mg/ml HSA by MTT assay. It counts as functional, organism-based. Particulars: Human immunodeficiency virus 1, 3B.
The nature of series [12]: AUC (0 to infinity) in fed rat at 5 mg/kg, po measured up to 24 hrs. It counts as ADME, organism-based. Further details: time infinity, dose 5 mg/kg, route oral. Particulars: plasma.
The test system of series [13] is Human immunodeficiency virus 1. The experiment in a line: Resistance index, ratio of IC50 for HIV1 3B containing integrase N155H mutant to IC50 for wild type HIV1 3B. The format is functional. Put shortly:
(§2)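 Integrase mutations introduced into pNL432 molecular clone; plasmids transfected into 293T cells, supernatants harvested after 2 days and stored at −80 °C. Mutant and wild-type viruses tested in HeLa-CD4 cells carrying HIV-1 LTR-driven β-galactosidase reporter. Fold change is mutant IC50 over wild-type IC50.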

The nature of series [14]: Oral bioavailability in fed rat at 5 mg/kg measured up to 24 hrs. The format is ADME, organism-based. Particulars: in vivo.
The nature of series [15]: Total clearance in fed rat at 1 mg/kg, iv measured up to 24 hrs. It counts as ADME, organism-based. The settings on record: in vivo. Set-up: dose 1 mg/kg, route intravenous. Put shortly: as §1
A short description of series [16]: Half life in fed rat at 5 mg/kg, po measured up to 24 hrs. It counts as ADME, organism-based. Further details: dose 5 mg/kg, route oral. Particulars: in vivo.
The nature of series [17]: Total clearance in fed cynomolgus monkey at 1 mg/kg, iv measured up to 24 hrs. The format is ADME, organism-based, Macaca fascicularis. Further details: dose 1 mg/kg, route intravenous. The settings on record: in vivo. Put shortly:
as §1

Series [18] in a line: Terminal half life in fed beagle dog at 1 mg/kg, iv measured up to 24 hrs. The format is ADME, organism-based, Canis lupus familiaris. Set-up: dose 1 mg/kg, route intravenous. The settings on record: in vivo, read-out: beta t1/2 (converted). Put shortly: as §1
Series [19] is described as follows: Terminal half life in fed cynomolgus monkey at 1 mg/kg, iv measured up to 24 hrs. It counts as ADME, organism-based, Macaca fascicularis. Particulars: in vivo, read-out: beta t1/2 (converted). Further details: dose 1 mg/kg, route intravenous. Put shortly:
as §1

A short description of series [20]: Ratio of Plasma concentration in fed beagle dog at 5 mg/kg, po measured at 24 hrs to IC50 for wild type HIV1 3B infected in human MT4 cells in presence of 20 mg/ml HSA.
Series [21] can be described thus: Oral bioavailability in fed beagle dog at 5 mg/kg measured up to 24 hrs. It counts as ADME, organism-based, Canis lupus familiaris. The settings on record: in vivo.
Series [22] is described as follows: Volume of distribution at steady state in fed rat at 1 mg/kg, iv measured up to 24 hrs. Particulars: in vivo, read-out: Vdss. Set-up: dose 1 mg/kg, route intravenous. The format is ADME, organism-based. Put shortly:
as §1

Series [23] concerns Human immunodeficiency virus 1. Description: Resistance index, ratio of IC50 for HIV1 3B containing integrase Q148K mutant to IC50 for wild type HIV1 3B.
The subject of series [24] is Human immunodeficiency virus 1. Description: Resistance index, ratio of IC50 for HIV1 3B containing integrase Y143R mutant to IC50 for wild type HIV1 3B. It counts as functional. Put shortly: as §2
The subject of series [25] is Human immunodeficiency virus 1. Description: Potency shift, ratio of IC50 for wild type HIV1 3B infected in human MT4 cells in presence of 20 mg/ml HSA to IC50 for wild type HIV1 3B infected in human MT4 cells in absence of HSA. It counts as functional. Put shortly:
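MT-4 cells (2.5 × 10^4/well) preincubated 1 h with graded compound, then infected with HIV-1 IIIB (MOI 0.001 or TCID50 4 to 10), with or without human serum albumin 20 mg/mL; after 4 days viability read by MTT absorbance at 560/690 nm. Fold-shift = IC50 with HSA over IC50 without.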

A short description of series [26]: Oral bioavailability in fed cynomolgus monkey at 5 mg/kg measured up to 24 hrs. The format is ADME, organism-based, Macaca fascicularis. Particulars: in vivo.
Series [27] can be described thus: Plasma concentration in fed rat at 5 mg/kg, po measured at 24 hrs. The format is ADME, organism-based. Further details: dose 5 mg/kg, route oral.

Chain of Human immunodeficiency virus type 1 integrase (Q7ZJM1 whole entry): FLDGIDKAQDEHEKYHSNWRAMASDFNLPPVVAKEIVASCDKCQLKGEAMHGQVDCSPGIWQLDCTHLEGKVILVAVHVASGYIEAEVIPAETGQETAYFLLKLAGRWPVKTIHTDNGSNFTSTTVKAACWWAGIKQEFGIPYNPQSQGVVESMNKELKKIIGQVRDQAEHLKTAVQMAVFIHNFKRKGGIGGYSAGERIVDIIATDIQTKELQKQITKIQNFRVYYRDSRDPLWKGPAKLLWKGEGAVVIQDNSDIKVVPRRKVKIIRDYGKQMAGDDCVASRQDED

As to `COCCNC(=O)c1[nH]cc(C(=O)NCc2ccc(F)cc2)c(=O)c1O`, the half-inhibitory concentration (IC50) in [1] came out at 110 nM; in series [3], 130 nM. In addition, it took 16000 nM to reach half-maximal cytotoxicity in [2] (CC50 at 96 h).

As for `O=C(NCCO)c1[nH]cc(C(=O)NCc2ccc(F)cc2)c(=O)c1O`, the IC50 was 5500 nM in series [1] and 300 nM in series [3]. In series [2], this molecule yielded a 50% cytotoxic concentration (CC50) at 96 h greater than 200000 nM.

Regarding `NC(=O)c1[nH]cc(C(=O)NCc2ccc(F)cc2)c(=O)c1O`, the IC50 in series [1] was 5500 nM; in series [3], 380 nM. This molecule displayed a 50% cytotoxic concentration (CC50) at 96 h in [2] of 40000 nM.

`CNC(=O)c1[nH]cc(C(=O)NCc2ccc(F)cc2)c(=O)c1O`: the IC50 in series [1] turned out to be 120 nM; in series [3], 1300 nM. Also, the CC50 at 96 h in [2] worked out at 8500 nM.

As to `CN(C)C(=O)c1[nH]cc(C(=O)NCc2ccc(F)cc2)c(=O)c1O`, the concentration for half-maximal inhibition (IC50) is 1600 nM in series [1] and 540 nM in series [3]. In series [2], this molecule gave a 50% cytotoxic concentration (CC50) at 96 h of 5100 nM.

Turning to `COC(=O)c1[nH]cc(C(=O)NCc2ccc(F)cc2)c(=O)c1O`, the Ratio in [4] is 1.6; in series [5] it was 3.4; in series [20], 6. The “inhibition (INH)” value in [6] is on record as “Not Active”. The results for the Vd in series [7], in series [10] and in series [22] were 0.14 L/kg, 0.3 L/kg and 0.2 L/kg, respectively. Moreover, the half-life in series [8] was 4.7 h; in series [16] it was 4.2 h; in [18], 3.8 h; in [19], 5.3 h. For the same molecule, the clearance in series [9] was determined as 0.84 mL/min/kg; in series [15] it was 1.2 mL/min/kg; in series [17], 2.4 mL/min/kg. Also, the IC50 in series [11] turned out to be 120 nM; in series [1], 10 nM; in [3], 18 nM. Further, the AUC(0-inf) in [12] turned out to be 41200 ng·h/mL. The “Ratio IC50” value in series [13] is on record as 21; in [23], 200; in series [24], 1.5; in series [25] it was 12. Also, the bioavailability in series [14] is 53%; in [21], 46%; in [26], 22%. Besides, the midpoint of cytotoxicity in [2], the CC50 at 96 h, lay at 19000 nM. This molecule yielded a concentration at 24 h in [27] of 130 ng/mL.

Regarding `O=C(O)c1[nH]cc(C(=O)NCc2ccc(F)cc2)c(=O)c1O`, the concentration for half-maximal inhibition (IC50) in series [1] was determined as 1400 nM; in series [3], 10 nM. In series [2], this molecule gave a CC50 at 96 h greater than 200000 nM.

Consider `COc1cc2c(cc1Cc1cccc(Cl)c1F)c(=O)c(C(=O)O)cn2[C@H](CO)C(C)C` [ELVITEGRAVIR], for which the values for the IC50 in series [11] and in [1] were 29 nM and 1.3 nM, respectively.

On to `Cc1nnc(C(=O)NC(C)(C)c2nc(C(=O)NCc3ccc(F)cc3)c(O)c(=O)n2C)o1` [RALTEGRAVIR], for which the values for the IC50 in series [11] and in series [1] were 29 nM and 6.2 nM, respectively.
